Measurements from ChEMBL document CHEMBL1143761, “Synthesis and bioactivities of 6,7,8-trimethoxy-N-aryl-4-aminoquinazoline derivatives” (Bioorg Med Chem, 2007).
Activity calls are given as the source filed them. The calls are words filed in the database; no cut-off is given here.

What was measured:
BGC-823 = assay: Growth inhibition of human BGC823 cells after 72 hrs by MTT assay; assay type: functional, cell-based
Method in brief: (§1)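 Cell lines were grown in RPMI 1640 with 10% fetal bovine serum and plated at 2 × 10³ cells/well. Compounds were taken up in DMSO, diluted in medium, and applied over a 1–100 range for 72 h, with 0.1% DMSO as control. MTT formazan was read at 595 nm. IC50 came from the dose–response curve, from three separate experiments each run in triplicate.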

A-431 = assay: Growth inhibition of human A431 cells after 72 hrs by MTT assay; assay type: functional, cell-based; method in brief: as §1
PC-3 = assay: Growth inhibition of human PC3 cells after 72 hrs by MTT assay; assay type: functional, cell-based; method in brief: as §1
Bcap37 = assay: Growth inhibition of human Bcap37 cells after 72 hrs by MTT assay; assay type: functional, cell-based; method in brief: as §1
[1] = target: Mitogen-activated protein kinase 1 (Homo sapiens) (UniProt P28482); assay: Inhibition of EGF-induced ERK2 phosphorylation in PC3 cells at 20 uM after 60 mins; assay type: cell-based; settings: PC-3
Chain of Mitogen-activated protein kinase 1 (Homo sapiens) (P28482 whole entry): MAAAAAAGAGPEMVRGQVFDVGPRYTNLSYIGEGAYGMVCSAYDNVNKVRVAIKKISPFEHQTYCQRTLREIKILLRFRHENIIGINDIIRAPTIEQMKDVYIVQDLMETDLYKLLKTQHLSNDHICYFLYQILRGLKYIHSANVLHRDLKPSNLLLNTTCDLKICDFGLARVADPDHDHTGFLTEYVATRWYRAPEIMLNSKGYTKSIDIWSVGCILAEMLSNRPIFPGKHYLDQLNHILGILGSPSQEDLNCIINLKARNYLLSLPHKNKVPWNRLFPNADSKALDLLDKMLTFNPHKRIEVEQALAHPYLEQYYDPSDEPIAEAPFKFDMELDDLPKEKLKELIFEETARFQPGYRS
Method in brief: (§2)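 PC3 cells were grown in RPMI 1640 with 10% FBS at 37 °C for 36–48 h, then serum-starved for 24 h. They were pretreated with compound at 20 for 60 min, then stimulated with EGF for 10 min and quenched on ice. Lysates were immunoblotted with anti-phospho-ERK1/2 monoclonal antibody overnight at 4 °C, then secondary antibody for 2–3 h at 25 °C, with ECL detection.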

[2] = target: Mitogen-activated protein kinase 3 (Homo sapiens) (UniProt P27361); assay: Inhibition of EGF-induced ERK1 phosphorylation in PC3 cells at 20 uM after 60 mins; assay type: cell-based; settings: PC-3; method in brief: as §2
Chain of Mitogen-activated protein kinase 3 (Homo sapiens) (P27361 whole entry): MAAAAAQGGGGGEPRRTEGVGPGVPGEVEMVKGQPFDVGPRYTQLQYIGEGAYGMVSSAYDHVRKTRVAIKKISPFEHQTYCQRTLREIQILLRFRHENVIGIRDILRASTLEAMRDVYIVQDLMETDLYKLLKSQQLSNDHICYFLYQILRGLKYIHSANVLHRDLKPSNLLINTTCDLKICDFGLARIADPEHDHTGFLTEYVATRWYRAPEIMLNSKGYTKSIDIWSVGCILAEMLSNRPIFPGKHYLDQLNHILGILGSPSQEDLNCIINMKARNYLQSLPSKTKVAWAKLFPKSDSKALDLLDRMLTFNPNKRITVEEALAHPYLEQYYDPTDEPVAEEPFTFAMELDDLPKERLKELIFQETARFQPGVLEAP

SMILES	IC50 (BGC-823; Homo sapiens, BGC-823, 72 h) [µM]	IC50 (A-431; Homo sapiens, A-431, 72 h) [µM]	IC50 (PC-3; Homo sapiens, PC-3, 72 h) [µM]	Activity [1]	Activity [2]	IC50 (BGC-823; bgc-823) [µM]	IC50 (PC-3; pc-3) [µM]	IC50 (A-431; a-431) [µM]	IC50 (Bcap37; Homo sapiens, Bcap37, 72 h) [µM]	IC50 (Bcap37; bcap37) [µM]
COc1cc2c(Nc3ccc(Br)cc3Cl)ncnc2c(OC)c1OC	31	51.5	21						89	
COc1cc2ncnc(Nc3cccc(Br)c3)c2cc1OC	16.8		8.9	Active	Active				13.7	
COc1cc2c(Nc3cccc([N+](=O)[O-])c3)ncnc2c(OC)c1OC	39	37.7	24.4						31.1	
COc1cc(Nc2ncnc3c(OC)c(OC)c(OC)cc23)cc(OC)c1OC	23.1	65.4	30						76.5	
COc1cc2c(N[C@@H](C)c3ccccc3)ncnc2c(OC)c1OC	11.9	12	10						12.9	
COc1cc2c(Nc3ccc(Br)cc3)ncnc2c(OC)c1OC	23.8	42.1	23.4						31.2	
COc1cc2c(Nc3ccccc3F)ncnc2c(OC)c1OC	36.7	72.1	18.8						63.2	
COc1cc2c(=NCc3ccccc3)[nH]cnc2c(OC)c1OC	37.7	21.2	36.7						65.4	
COc1cc2c(Nc3ccc(F)cc3)ncnc2c(OC)c1OC	39.6	29	24.5						28.7	
COc1cc2c(Nc3cccc(F)c3)ncnc2c(OC)c1OC [listing 1 of 2 here]						28.9	25.3			22.1
COc1cc2c(Nc3cccc(Br)c3)ncnc2c(OC)c1OC [listing 1 of 2 here]						12.1	12.6	11		21
COc1cc2c(N[C@H](C)c3ccccc3)ncnc2c(OC)c1OC	12	21	18.8						23.2	
COc1cc2c(Nc3cccc(Br)c3)ncnc2c(OC)c1OC [listing 2 of 2 here]		7.6	8.9			5.8			12.3	

More lines, main results first:

IC50 (BGC-823; Homo sapiens, BGC-823, 72 h) [µM]	IC50 (A-431; Homo sapiens, A-431, 72 h) [µM]	IC50 (PC-3; Homo sapiens, PC-3, 72 h) [µM]	Activity [1]	Activity [2]	IC50 (BGC-823; bgc-823) [µM]	IC50 (PC-3; pc-3) [µM]	IC50 (A-431; a-431) [µM]	SMILES	IC50 (Bcap37; Homo sapiens, Bcap37, 72 h) [µM]	IC50 (Bcap37; bcap37) [µM]
21	31	31.2						COc1cc2c(Nc3ccccc3[N+](=O)[O-])ncnc2c(OC)c1OC	29.9	
35.4	22.2	20.1						COc1cc2c(Nc3ccc(O)cc3)ncnc2c(OC)c1OC	45.5	
32.2	45.2	25.5						COc1cc2c(Nc3ccc([N+](=O)[O-])cc3)ncnc2c(OC)c1OC	28.9	
9.9	9	9.8						COc1cc2c(cc1Nc1ncnc3c(OC)c(OC)c(OC)cc13)oc1ccccc12	8.1	
29.9	29.7	35.6						COc1cc2c(Nc3cccc(F)c3)ncnc2c(OC)c1OC [listing 2 of 2 here]	21	
19	32.1	19						COc1cc2c(Nc3cccc(Cl)c3)ncnc2c(OC)c1OC	21	
34.4	19	31						COc1cc2c(Nc3ccc(Cl)cc3)ncnc2c(OC)c1OC	52.2	
